Results from ChEMBL document CHEMBL4425157, “New antibacterial agents: Hybrid bioisoster derivatives as potential E. coli FabH inhibitors” (Bioorg Med Chem Lett, 2016).
Converted amounts (≈) assume the structure as drawn. The source made the active and inactive calls. No cut-off for these calls is given here.

How the values were obtained:
Escherichia coli = test: Antibacterial activity against Escherichia coli ATCC 25922 by broth microdilution method; format: functional
In short: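 MIC read by broth microdilution, run in duplicate.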

Staphylococcus aureus = test: Antibacterial activity against Staphylococcus aureus ATCC 29213 by broth microdilution method; format: functional
Candida albicans = test: Antifungal activity against Candida albicans ATCC 10231 by broth dilution method; format: functional
[1] = Induction of nitrite formation at 100 uM measured after 1 hr in presence of L-cysteine by Griess assay; format: functional
In short: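 Compound at 100 µM incubated with 5 mM L-cysteine in 50 mM phosphate buffer pH 7.4/methanol (1:1), 1 h at 37 °C; aliquots taken and nitrite quantified by Griess reaction.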

Vero = test: Cytotoxicity against african green monkey Vero cells assessed as reduction in cell viability measured after 72 hrs by MTS assay; format: cell-based; settings: Chlorocebus sabaeus
In short: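 Vero cells exposed to compounds, with viability read by MTS assay; IC50 derived from the viability data.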

[2] = Growth inhibition of african green monkey Vero cells at highest concentration measured after 72 hrs by MTS assay relative to control; format: cell-based; settings: chlorocebus sabaeus, read-out: GI
In short: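 Vero cells in MTS viability assay; the value is the percentage growth inhibition at the highest compound concentration tested.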

Compound: GENTAMICIN
- MIC (Escherichia coli): < 0.02 µM
- MIC (Staphylococcus aureus): 0.076 µM

Compound: Cc1c(/C=N/NS(=O)(=O)c2ccc([N+](=O)[O-])cc2)no[n+]1[O-]
- MIC (Candida albicans): > 100 µM
- Activity [1]: inactive
- IC50 (Vero): > 100 µM
- MIC (Escherichia coli): > 300 µM
- MIC (Staphylococcus aureus): > 100 µM
- inhibition at 72 h [2]: 0%

Compound: Cc1ccc(S(=O)(=O)N/N=C/c2no[n+]([O-])c2C)cc1
- MIC (Candida albicans): > 100 µM
- Activity [1]: inactive
- IC50 (Vero): > 100 µM
- MIC (Escherichia coli): 0.36 µM (≈ 0.107 µg/mL)
- MIC (Staphylococcus aureus): > 100 µM
- inhibition at 72 h [2]: 8.38%

Compound: Cc1c(/C=N/NS(=O)(=O)c2ccc(C(C)(C)C)cc2)no[n+]1[O-]
- MIC (Candida albicans): > 100 µM
- Activity [1]: inactive
- IC50 (Vero): > 100 µM
- MIC (Escherichia coli): 287 µM (≈ 97.1 µg/mL)
- MIC (Staphylococcus aureus): > 100 µM
- inhibition at 72 h [2]: 74.8%

Compound: CO[C@H]1/C=C/O[C@@]2(C)Oc3c(C)c(O)c4c(O)c(c(/C=N/N5CCN(C)CC5)c(O)c4c3C2=O)NC(=O)/C(C)=C\C=C\[C@H](C)[C@H](O)[C@@H](C)[C@@H](O)[C@@H](C)[C@H](OC(C)=O)[C@@H]1C [RIFAMPIN]
- IC50 (Vero): > 100 µM
- inhibition at 72 h [2]: 44.8%

Compound: Cc1c(/C=N/NS(=O)(=O)c2ccccc2)no[n+]1[O-]
- MIC (Candida albicans): > 100 µM
- Activity [1]: inactive
- IC50 (Vero): > 100 µM
- MIC (Escherichia coli): 10.7 µM (≈ 3.03 µg/mL)
- MIC (Staphylococcus aureus): > 100 µM
- inhibition at 72 h [2]: 63.4%

Compound: C[C@@H]1[C@H](O)[C@@H](C)/C=C/C=C/C=C/C=C/C=C/C=C/C=C/[C@H](O[C@@H]2O[C@H](C)[C@@H](O)[C@H](N)[C@@H]2O)C[C@@H]2O[C@](O)(C[C@@H](O)C[C@@H](O)[C@H](O)CC[C@@H](O)C[C@@H](O)CC(=O)O[C@H]1C)C[C@H](O)[C@H]2C(=O)O [AMPHOTERICIN B]
- MIC (Candida albicans): 0.027 µM (≈ 0.025 µg/mL)

Compound: CC1(C)S[C@@H]2[C@H](NC(=O)[C@H](N)c3ccccc3)C(=O)N2[C@H]1C(=O)O [AMPICILLIN]
- MIC (Escherichia coli): 9.59 µM (≈ 3.35 µg/mL)
- MIC (Staphylococcus aureus): 1.1 µM (≈ 0.384 µg/mL)

Compound: COc1ccc(S(=O)(=O)N/N=C/c2no[n+]([O-])c2C)cc1
- MIC (Candida albicans): > 100 µM
- Activity [1]: inactive
- IC50 (Vero): > 100 µM
- MIC (Escherichia coli): 77.8 µM (≈ 24.3 µg/mL)
- MIC (Staphylococcus aureus): > 100 µM
- inhibition at 72 h [2]: 0%
